# Source: PubChem
# This is a sample that favours compounds with a hit; in the whole collection about 2% have one here.
# MC4R ag barr: activates human MC4R beta-arrestin recruitment | P32245 | actives 0.98% (n = 360,000) | U2OS MC4R beta-arrestin complementation, luminescence; percent of melanotan II response, DMSO zero | activation, % at 8.9 µM;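 active = activation above a per-plate cutoff, the mean activation of sample wells on that plate plus 3 SD, cut at about 8% in these data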
# Target sequence (P32245 whole entry, looked up): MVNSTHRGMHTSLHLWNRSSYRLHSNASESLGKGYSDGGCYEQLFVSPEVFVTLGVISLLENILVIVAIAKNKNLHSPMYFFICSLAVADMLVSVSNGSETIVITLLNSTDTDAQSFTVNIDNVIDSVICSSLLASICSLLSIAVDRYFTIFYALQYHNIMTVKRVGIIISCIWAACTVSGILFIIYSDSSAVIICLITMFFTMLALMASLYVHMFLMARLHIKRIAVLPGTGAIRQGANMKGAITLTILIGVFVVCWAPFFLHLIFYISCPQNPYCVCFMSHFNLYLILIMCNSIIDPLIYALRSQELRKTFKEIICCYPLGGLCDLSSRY
# MC4R antag cAMP: human MC4R antagonism in cAMP assay; MC4R-expressing cells, MTII-stimulated cAMP, LANCE TR-FRET; inhibition, % at 6.5 µM; actives 0.48% (n = 360,000); AID 540295;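 active = inhibition above its plate's cutoff, the mean of tested wells on that plate plus 3 SD, cut at about 29% in these data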
#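 Material: U2OS-MC4R stable cell line | Reagent: Melanotan II challenge after compound preincubation | Doses: One concentration, 6.5 µM nominal | Incubation: 30-min compound preincubation, 1-h Melanotan II challenge, 1-h detection, room temperature | Signal: TR-FRET cAMP assay | Replicates: One well per compound, no replicates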
# UPR XBP1 act: activators of adaptive arm of unfolded protein response (XBP1) | activation, % at 20 µM | actives 0.33% (n = 330,000) | CHO-XBP1 luciferase reporter, IRE1-XBP1 UPR activation, luminescence; percent of tunicamycin response, DMSO as zero;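 active = versus positive control, 20 µM dose yields 30% or more activation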
#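 Signal: luciferase luminescence; Assay system: CHO-XBP1 luciferase reporter cells; Amount: one thousand reporter cells per well; Dosing: 20 µM single concentration, DMSO 1%; Benchmarks: high control tunicamycin 10 µg/mL final, low control DMSO vehicle only; Schedule: 6 h compound exposure at 37 °C, 5% CO2; Evaluation: percent activation relative to tunicamycin reference.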
# Bfl-1 A1 inh: inhibitors of the anti-apoptotic protein A1, read as caspase activation. MEF A1-2A-BIM cells, Caspase-Glo 3/7 luminescence, 3 h; percent of clofoctol response, vehicle zero. caspase activation, % (no concentration beside the values). actives 0.066% (n = 330,000). AID 2462;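 active = over half of replicate activation scores above 10%, or exactly half above 10 with the replicate mean above 10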
# CHOP UPR activ: apoptotic UPR (CHOP) activation; AID 449763; activation, % at 10 µM; actives 0.34% (n = 330,000); CHO-CHOP luciferase reporter, luminescence; percent of tunicamycin response over DMSO baseline;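 active = at 10 µM dose, activation of 40% or more, normalized to positive control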
#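 measured by = luciferase luminescence | assay system = CHO-CHOP cells, stable luciferase reporter of PERK-eIF2a-CHOP signalling | amount = 500 reporter cells seeded per well | timing = 6 h compound exposure at 37 °C after overnight seeding | controls = positive tunicamycin 10 µg/mL, negative DMSO alone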
# cAMP nonselect: counter-screen for MC4R antagonists: nonselective cAMP signaling inhibitors; actives 26% (n = 1,600); inhibition, % at 6.5 µM; shares compounds with MC4R antag cAMP; parental U2OS, forskolin cAMP, LANCE TR-FRET;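 active = mean inhibition over triplicates above the low-control well mean plus 3 SD, set per campaign, cut at about 13% in these data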;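 also: signal is single emission at 671 nm which falls as cellular cAMP rises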
# MC4R cAMP antag: human MC4R cAMP antagonism confirmation. MC4R-expressing cells, MTII-stimulated cAMP, TR-FRET. actives 27% (n = 1,600). inhibition, % at 6.5 µM. shares compounds with MC4R antag cAMP; in the data active = inhibition above about 29%
# Hits are given with their value; - = inactive; . = not tested or not shown.
SMILES,MC4R ag barr,MC4R antag cAMP,UPR XBP1 act,Bfl-1 A1 inh,CHOP UPR activ,cAMP nonselect,MC4R cAMP antag
CCOc1ccc(C(=O)OCC(=O)NCc2ccccc2)cc1OCC,-,-,-,-,-,.,.
CCCCNC(=O)c1cnc(Cc2c[nH]c3ccccc23)c(I)c1,-,-,.,.,.,.,.
CCSc1nnc(Nc2ccc(C)cc2)s1,-,-,-,-,-,.,.
COc1ccc(N(C(=O)CCl)C(C(=O)NCCc2ccccc2)c2cccs2)cc1Cl (centres undefined),21,34,.,-,.,-,37
CC(C)N(C)c1ncnc2c1ncn2[C@H]1CN(Cc2ccc(F)cc2)C[C@@H](CO)O1,-,-,.,.,.,.,.
Cc1ccc(NC(=O)C2=C(c3ccccc3)S(=O)(=O)CCS2(=O)=O)cc1,-,61,-,-,-,50,44
O=C(NCc1cccnc1)c1cc(C2CCCN(S(=O)(=O)c3cccs3)C2)on1 (centres undefined),-,-,.,.,.,.,.
CC(=O)Nc1cccc(NS(=O)(=O)c2ccc3c(c2)CCC(=O)N3)c1,-,-,.,.,.,.,.
COc1ccc(-n2nnnc2S(=O)(=O)CC(=O)N2CCCCC2)cc1,-,39,-,-,-,-,51
C[C@@H]1CCCCO[C@H](CN(C)S(=O)(=O)c2ccccc2)[C@@H](C)CN([C@H](C)CO)C(=O)c2cc(NC(=O)Cc3ccccc3)ccc2O1,-,-,.,.,.,.,.
CSc1sc(C)cc1C1C(C#N)=C(N)N(c2cccnc2)C2=C1C(=O)CC(C)(C)C2 (centres undefined),-,29,-,-,-,-,-
CC1=NN(c2ccc(C)cc2)C(=O)/C1=C\C=C\c1ccccc1,-,-,-,-,-,.,.
Cc1ccc(/C=C/C(=O)N2CCN(S(=O)(=O)c3ccc(C)c(C)c3)CC2)o1,-,38,-,-,-,-,-
COc1ccc(CN2CC(C(=O)NCCCN3CCN(Cc4ccccc4)CC3)CC2=O)cc1 (centres undefined),-,-,-,-,-,.,.
CCc1nc2ccc(C(=O)NCc3ccc(OC)cc3)cn2c1N(C)C(=O)Cc1ccccc1,-,-,.,.,.,.,.
COc1ccc(NC(=O)c2cc(C3CCCCN3C(=O)c3cc(OC)c(C)c(OC)c3)on2)c(C)c1 (centres undefined),-,-,.,.,.,.,.
Cc1ccc([N+](=O)[O-])c(NC(=O)COC(=O)CCNS(=O)(=O)c2cccs2)c1C,-,-,.,.,.,.,.
COc1ccc(NC(=O)c2cc3c(=O)n(C)c4ccccc4c3n2C)cc1OC,-,-,-,-,-,.,.
O=C(NCc1ccc2c(c1)OCO2)c1nc(Cn2ccc([N+](=O)[O-])n2)no1,-,31,-,-,-,-,-
COc1cccc(S(=O)(=O)N(C)C[C@@H]2OCc3cn(nn3)CCCC(=O)N([C@@H](C)CO)C[C@H]2C)c1,-,-,.,.,.,.,.
COc1ccccc1-c1cc(NC=O)c2ncc(-c3cccc(C(=O)N(C)C)c3)n2c1,-,-,.,.,.,.,.
CS(=O)(=O)c1ccc(Nc2nc(C(N)Cc3ccc(Cl)cc3)cs2)cc1 (centres undefined),-,-,.,.,.,.,.
N#Cc1ccc(/C=C/C(=O)c2ccco2)cc1,-,31,-,-,-,-,-
CCOC(=O)c1ccc(-n2nc(C)cc2C)cc1,-,-,-,-,-,.,.
CC(C)Cc1nc2oc3c(Cl)ncnc3c2c2c1CCC2,-,60,-,-,-,-,43
SMILES,MC4R ag barr,MC4R antag cAMP,UPR XBP1 act,Bfl-1 A1 inh,CHOP UPR activ,cAMP nonselect,MC4R cAMP antag
Cc1nc2ccc(S(=O)(=O)CCC(=O)NCCc3ccccc3)cc2s1,-,-,.,.,.,.,.
Cc1ccc(-n2nc3ccc(NC(=S)NC(=O)/C=C/c4ccco4)cc3n2)cc1,-,41,-,-,-,-,-
COc1ccc(-c2sc3ccccc3c2-c2ccc(O)cc2)cc1,-,-,-,-,-,.,.
CC(NC(=O)c1ccc(NC(=O)CC2SC(N3CCCC3)=NC2=O)cc1)c1ccc(F)cc1 (centres undefined),-,-,-,-,-,.,.
Cc1ccc(CNC(=O)COC(=O)Cn2nc(C)c([N+](=O)[O-])c2C)cc1,-,45.7,-,-,-,-,31.1
O=[N+]([O-])c1cc(S(=O)(=O)C(F)(F)F)ccc1Sc1nc2ccccc2s1,-,56.5,-,-,-,-,43.4
COc1ccc(-n2c(=S)[nH]c3sc(-c4ccccc4)cc3c2=O)c(OC)c1,-,33,-,-,-,15,-
CCNC(=O)C1(C)CCN(C(=O)c2cccc3ccccc23)C1 (centres undefined),-,-,.,.,.,.,.
O=C(CCN1Cc2ccccc2C1)c1ccc2c(c1)OCCO2,-,33.5,-,-,-,18.4,31.2
O=C(Nc1ccc2c(c1)OCO2)c1cc(C2CCCCN2C(=O)c2ccccc2)on1 (centres undefined),-,-,.,.,.,.,.
Cc1ccc(Nc2nnc(SCn3nnc4ccccc4c3=O)s2)cc1,-,-,-,-,-,.,.
CCOC(=O)c1c(NC(=O)C[n+]2ccc(N(C)C)cc2)sc(C)c1C,-,30,-,-,-,-,-
COc1ccc(-c2cc(C(=O)Nc3ccc(Br)cc3)no2)cc1,-,29,-,-,-,-,-
CCOc1ccc(NC(=O)CCN2C(=O)c3cccc([N+](=O)[O-])c3C2=O)cc1,-,32.9,-,-,-,-,-
CC(C)N(c1ccccc1)c1ccc(NC(=O)COC(=O)CCN2C(=O)c3cccc([N+](=O)[O-])c3C2=O)cc1,-,35.9,-,-,-,-,-
COc1ccc(OC)c(/C=N/NC(=O)c2cc3c(OC)cccc3[nH]2)c1,-,-,-,-,-,.,.
Cc1ccc(-c2cn3cccnc3n2)cc1NC(=O)c1cccs1,-,30,-,-,-,-,-
COc1ccc(OC)c2[nH]c(=O)c(CCNS(=O)(=O)c3ccc(F)cc3)cc12,-,33,-,-,-,-,-
Cc1cc2[nH]c3c(c[n+](C)c4ccccc34)c2cc1C,-,-,-,-,-,.,.
NS(=O)(=O)c1ccc(N2N=C(c3ccccc3)CC2c2ccccc2)cc1 (centres undefined),-,-,-,-,-,.,.
Cc1ccc(NC(=O)CN(C)C(=O)C2CSC3(C)CCC(=O)N23)cc1 (centres undefined),-,-,.,.,.,.,.
Clc1ccc(OCCCCCN2CCCC2)c(Br)c1,-,30,-,-,-,-,-
N#C/C(=C\Nc1ccc2cn[nH]c2c1)c1nc(-c2ccccc2)cs1,-,-,.,.,.,.,.
Cc1cccn2c(=O)c3cc(S(=O)(=O)c4ccccc4)c(=N)n(Cc4cccnc4)c3nc12,-,-,-,-,-,.,.
COc1c(Cl)cnn(-c2ccc(C)cc2)c1=O,-,34,-,-,-,-,-
COc1ccc(OC)c(-c2nn(-c3ccccc3)cc2C(=O)NC2(C)CCS(=O)(=O)C2)c1 (centres undefined),-,-,.,.,.,.,.
CN(C)C(=O)COC(=O)[C@H](Cc1ccccc1)NC(=O)c1ccco1,-,28.7,-,-,-,13.8,-
